In ChEMBL document CHEMBL1125034, “Design and synthesis of 4H-3,1-benzoxazin-4-ones as potent alternate substrate inhibitors of human leukocyte elastase” (J Med Chem, 1990):

Columns and labels:
Neutrophil elastase = target: T1, Neutrophil elastase (Homo sapiens, UniProt P08246); assay: Inhibition of human leukocyte elastase
T1 sequence (P08246 whole entry): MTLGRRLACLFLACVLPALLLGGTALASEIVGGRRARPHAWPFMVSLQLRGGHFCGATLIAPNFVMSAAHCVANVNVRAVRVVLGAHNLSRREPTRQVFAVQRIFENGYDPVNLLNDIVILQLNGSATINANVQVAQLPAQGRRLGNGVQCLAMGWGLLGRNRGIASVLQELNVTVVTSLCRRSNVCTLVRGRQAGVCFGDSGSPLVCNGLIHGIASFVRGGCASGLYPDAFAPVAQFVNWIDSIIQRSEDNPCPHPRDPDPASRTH

[1] = Alkaline hydrolysis rate of the compound; format: ADME
Summary of the method: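 Alkaline hydrolysis rate constants measured at several pH values at 25 °C. Loss of the long-wavelength UV chromophore (λmax typically 300-345 nm) was followed by spectrophotometer.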

[2] = Partition coefficient (logD7.4); format: physicochemical; details: octanol/water, pH 7.4

Row | SMILES | Ki (Neutrophil elastase) | Log kOH- [1] | logD [2]
1 | Cc1cccc2c(=O)oc(NCc3ccccc3)nc12 | 2000 nM | 0.92 | 
2 | CC(C)N(c1nc2ccccc2c(=O)o1)C(C)C | 2570 nM | 0.79 | 3.7
3 | CCOC(=O)Nc1ccc2c(=O)oc(OCC)nc2c1 | 17.8 nM | 1.46 | 
4 | COC(=O)[C@@H](CC(C)C)NC(=O)[C@@H](CC(C)C)Nc1nc2cc(C)cc(C)c2c(=O)o1 | 102 nM |  | 
5 | CCOc1nc2cc(N)ccc2c(=O)o1 | 5.75 nM | 0.2 | 
6 | Cc1cccc2nc(NC(C)C)oc(=O)c12 |  | 0.41 | 3
7 | O=c1oc(CBr)nc2ccccc12 | 955 nM | 2.06 | 
8 | CC(=O)N(C)c1nc2ccccc2c(=O)o1 | 5.75 nM | 2.57 | 
9 | CCSc1nc2cccc(CC)c2c(=O)o1 |  | 1.37 | 
10 | COC(=O)[C@H](CC(C)C)Nc1nc2cc(C)cc(C)c2c(=O)o1 | 1260 nM | -0.18 | 4
11 | CC(C)(C)c1nc2ccccc2c(=O)o1 | 8910 nM | 1.38 | 
12 | CC[C@H](C)[C@H](Nc1nc2ccccc2c(=O)o1)C(=O)OC | 214 nM | 1.32 | 2.6
13 | CCOC(=O)CSc1nc2ccccc2c(=O)o1 | 72.4 nM | 2.93 | 
14 | CCCCN(C(C)=O)c1nc2ccccc2c(=O)o1 | 10 nM | 2.48 | 
15 | CC(C)COc1nc2ccccc2c(=O)o1 | 11.5 nM | 1.83 | 
16 | C[C@H](N)C(=O)c1nc2ccccc2c(=O)o1 | 759 nM | 1.76 | 
17 | COc1cc2nc(SC/C=C/c3ccccc3)oc(=O)c2cc1OC | 6920 nM |  | 
18 | COC(=O)[C@H](CC(C)C)Nc1nc2cccc(C)c2c(=O)o1 | 251 nM | 0.59 | 3.7
19 | C[C@H](NC(=O)[C@@H]1CCCN1c1nc2ccccc2c(=O)o1)C(N)=O | 234 nM |  | 
20 | Cc1cccc2c(=O)oc(NC(C)C)nc12 | 589 nM | 0.69 | 
21 | O=c1oc(Nc2ccccc2)nc2ccccc12 | 11000 nM | 1.18 | 3.5
22 | CCc1cc(OC)cc2nc(NC(C)C)oc(=O)c12 | 11 nM | -0.6 | 
23 | CC(C)NC(=O)[C@H](CC(N)=O)Nc1nc2ccccc2c(=O)o1 | 2140 nM | 1.45 | 0.2
24 | Cc1cccc2nc(N)oc(=O)c12 |  | -0.05 | 
25 | CCCCN(CCCC)c1nc2cccc(C)c2c(=O)o1 | 363 nM |  | 
26 | Cc1ccc2c(=O)oc(NC(C)C)nc2c1C | 708 nM | 0.46 | 3.8
27 | O=c1oc(SCc2ccccc2)nc2ccccc12 | 39.8 nM | 2.33 | 3.6

Row | SMILES | Ki (Neutrophil elastase) | Log kOH- [1] | logD [2]
28 | O=c1oc(N2CCOCC2)nc2ccccc12 | 708 nM | 1.5 | 
29 | NC(=O)C1CCCN1c1nc2ccccc2c(=O)o1 (stereo not given) | 178 nM | 1.21 | 0.4
30 | CCN(CC)c1nc2c(C)ccc(C)c2c(=O)o1 | 105 nM |  | 
31 | Nc1cccc(CNc2nc3ccccc3c(=O)o2)c1 | 1580 nM | 1.18 | 
32 | CC(C)Nc1nc2cc(N)ccc2c(=O)o1 | 776 nM | -0.46 | 
33 | COc1cc2nc(C)oc(=O)c2cc1OC | 832000 nM | 0.53 | 
34 | O=c1oc(OCc2ccccc2)nc2ccccc12 | 56.2 nM | 1.99 | 
35 | CCc1cccc2nc(NC(C)C)oc(=O)c12 |  | 0.31 | 
36 | CC(C)COC(=O)N(C)c1nc2ccccc2c(=O)o1 | 2.69 nM | 2.21 | 
37 | O=c1oc(NC2CCCCC2)nc2ccccc12 | 112 nM | 0.89 | 3.5
38 | CCC(C)(C)Nc1nc2ccccc2c(=O)o1 | 155 nM |  | 
39 | CCOC(=O)CCCNc1nc2ccccc2c(=O)o1 | 18600 nM | 1.21 | 2.3
40 | Cc1cccc2c(=O)oc(C(C)(C)C)nc12 | 55000 nM | 0.82 | 4
41 | Cc1cccc2c(=O)oc(SCc3ccccc3)nc12 | 110 nM |  | 
42 | CNc1nc2c(C)cccc2c(=O)o1 | 97700 nM |  | 
43 | O=c1oc(Cc2ccccc2)nc2ccccc12 | 3630 nM |  | 
44 | CSc1nc2ccccc2c(=O)o1 | 20.9 nM | 2.16 | 
45 | CCNc1nc2ccccc2c(=O)o1 | 52.5 nM |  | 
46 | CCOc1nc2cccc(CC)c2c(=O)o1 | 0.0427 nM | 1.17 | 
47 | Cc1cccc2nc(N(C(C)C)C(C)C)oc(=O)c12 | 398 nM |  | 
48 | Nc1nc2ccccc2c(=O)o1 |  | 0.53 | 
49 | CCc1cccc2nc(N(C(C)C)C(C)C)oc(=O)c12 | 70.8 nM |  | 
50 | CC(C)Sc1nc2ccccc2c(=O)o1 | 7.76 nM |  | 
51 | CCCCCNc1nc2cccc(C)c2c(=O)o1 | 3390 nM |  | 
52 | CNc1nc2ccccc2c(=O)o1 |  | 1.38 | 1.7
53 | O=c1oc(C(F)(F)C(F)(F)C(F)(F)F)nc2ccccc12 | 91.2 nM | 3.27 | 
